Only some compounds are listed: those with a hit (about 1.1% of all), similar ones and a draw of the others.
SR-BI uptake up = activators of SR-BI mediated HDL lipid uptake | CHO ldlA[mSR-BI] cells, DiI-HDL uptake fluorescence, 3 h; 100 = double the neutral-control signal | activation, % at 12.5 µM | hit rate 0.096% among 320,000 | AID 504775;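 active = mean replicate activation of at least 60% and every replicate at or above 60%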
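Assay system: CHO ldlA[mSR-BI] cells, LDL receptor-null, SR-BI overexpressing; medium: Ham's F12 with 0.5% BSA, HEPES 25 mM, pH 7.4; also added: DiI-HDL 10 µg/mL; timing: 3 h uptake period with compound, 37 °C; signal: DiI fluorescence, bottom read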
SR-BI DiI inh = inhibitors of mouse SR-BI mediated HDL lipid uptake | Q61009 | ldlA[mSR-BI] CHO cells, DiI-HDL uptake fluorescence, 3 h | inhibition, % at 12.5 µM | hit rate 0.96% among 320,000 | AID 488896;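 active = mean replicate inhibition of at least 70% and a set share of replicates each scoring 70 or more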
GSK3A inh = blocks human GSK-3 alpha kinase. P49840. inhibition, % at 10 µM. ADP-Glo luminescence, 60 min. hit rate 0.1% among 320,000;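 active = more than half of replicates show inhibition above 20%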;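 note: GST-tagged GSK-3 alpha with peptide substrate and 25 µM ATP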
CDK5 inh = CDK5/p35 (human) kinase inhibition; Q00535+Q15078; Recombinant CDK5/p35, ADP-Glo luminescence, 60 min; inhibition, % at 10 µM; hit rate 0.01% among 330,000; AID 488839;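 active = highest replicate inhibition of at least 50% and at least 75% of replicates reaching 50%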
Target sequence (Q00535 whole entry, looked up): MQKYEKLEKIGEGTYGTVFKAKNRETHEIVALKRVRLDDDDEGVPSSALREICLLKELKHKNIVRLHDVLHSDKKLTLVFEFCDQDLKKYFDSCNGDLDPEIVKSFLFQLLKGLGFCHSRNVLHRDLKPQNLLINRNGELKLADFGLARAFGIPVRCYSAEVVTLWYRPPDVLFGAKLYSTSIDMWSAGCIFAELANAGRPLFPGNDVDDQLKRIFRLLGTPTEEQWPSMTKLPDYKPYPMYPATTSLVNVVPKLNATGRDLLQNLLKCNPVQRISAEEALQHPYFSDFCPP
Target sequence (Q15078 whole entry, looked up): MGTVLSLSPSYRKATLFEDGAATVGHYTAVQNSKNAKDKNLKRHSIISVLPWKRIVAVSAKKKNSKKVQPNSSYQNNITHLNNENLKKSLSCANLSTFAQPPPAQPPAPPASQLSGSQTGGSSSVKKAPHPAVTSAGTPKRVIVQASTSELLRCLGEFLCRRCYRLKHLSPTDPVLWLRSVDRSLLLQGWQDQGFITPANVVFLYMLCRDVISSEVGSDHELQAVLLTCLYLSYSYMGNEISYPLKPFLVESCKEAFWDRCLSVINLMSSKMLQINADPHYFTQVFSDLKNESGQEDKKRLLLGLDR
GSK3B inh = inhibitors of human GSK3beta kinase; P49841; GST-GSK3beta kinase, ADP-Glo luminescence, 60 min; stronger effect = lower value; activity score (negative = inhibition), % at 10 µM; hit rate 0.038% among 300,000;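 active = more than half of replicate wells score below -50%, meaning over 50% inhibition versus plate controls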
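Assay system: GST-tagged human GSK3beta kinase, cell-free; Input: 1.6 ng GSK3beta; Medium: Tris/MgCl2 kinase buffer; Timing: 60 min enzyme reaction, room temperature; Signal: ADP-Glo luminescence quantifying ADP generated by kinase; Evaluation: score relative to plate controls; Benchmarks: DMSO neutral wells and GW8510 at 20 µM as positive.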
Each line names hits and unclear results; the compound was inactive in the other large screens.

O=C1/C(=C/c2ccc([N+](=O)[O-])cc2)C=C(c2ccccc2)N1c1ccccc1	none
CCSc1nc2cc(OC)c(OC)cc2c(=O)n1CCc1ccccc1	SR-BI DiI inh 71
CCOc1ccc(C(=O)Nc2cccc(-n3cnnn3)c2)cc1OCC	none
CCC(CC)C(=O)Nc1cc(C(=O)OC)ccc1C(=O)OC	SR-BI uptake up 67
COc1ccccc1OCC(=O)Nc1ccc(NC(=O)COc2ccccc2OC)cc1	SR-BI DiI inh 92
COc1ccccc1OCCn1cc(/C=N/NC(N)=S)c2ccccc21	SR-BI DiI inh 77
CN(C)/N=C/c1ccc(/C=N/NC(N)=S)o1	none (no result: GSK3B inh)
COc1ccc(OC)c(-c2oc3ccccc3c(=O)c2O)c1	none
Cc1nn(Cc2ccccc2Cl)c(C)c1NC(=O)c1ccn(C)n1	none
CCOc1ccc(CCNC(=O)COC(=O)COc2ccc(C(=O)CC)cc2)cc1OCC	none
Cc1ccccc1NS(=O)(=O)c1nnc(NC(=O)C(C)C)s1	none
O=C(Nc1cccc(-c2csc(Nc3ccc(Cl)cc3)n2)c1)c1ccccc1	SR-BI DiI inh 98
CCOc1ccc(C(=O)Nc2cccc([N+](=O)[O-])c2)cc1Br	SR-BI DiI inh 72 (no result: GSK3A inh)
COc1ccc(-c2cc(-c3cc(F)ccc3O)[nH]n2)cc1OC	SR-BI DiI inh 72
Cc1nnc(N2CCC(C(=O)N3CCCCC3)CC2)c2nn(-c3ccc(Cl)cc3)c(C)c12	none (no result: CDK5 inh)
COc1ccc(-c2cc(C(=O)Nc3c(C)nn(Cc4ccccc4)c3C)no2)cc1	SR-BI DiI inh 76
CCCCNc1c(-c2ccc(-c3ccc(OC)cc3)c(OC)c2)nc2ccccn12	SR-BI DiI inh 87 (no result: GSK3A inh, GSK3B inh)
Cc1ccc(-c2ccc(/C=N/NC(N)=S)o2)cc1	SR-BI DiI inh 96
CCOc1ccc(NC(=S)NCC(c2cccnc2)N2CCOCC2)cc1 (configuration not stated)	none (no result: GSK3A inh)
COc1ccc(-c2cc(-c3ccc(O)cc3)nc(N)c2C#N)cc1	none
COc1ccc(-c2nn(-c3ccccc3)cc2/C=N/Nc2ccc3ccccc3n2)cc1OC	none
COC(=O)c1ccccc1C(=O)N(Cc1cccnc1)CC1CCCN(C2CCCCC2)C1 (configuration not stated)	none
COc1ccc(CCN2C(=NC(=O)CC(C)C)SC3CS(=O)(=O)CC32)cc1OC (configuration not stated)	none
COc1cc(/C=C2\Oc3cc(O)ccc3C2=O)ccc1O	GSK3A inh 63
CN(C(=O)c1cccc(NC(=O)Cc2ccc(NC(=O)C3CCCN(C(=O)C4CCCC4)C3)cc2)c1)C1CC1 (configuration not stated)	SR-BI DiI inh 76 (no result: GSK3A inh, GSK3B inh)
O=C1CC[C@@H](O)CCN1CC[C@H](Sc1ccc(Br)cc1)c1ccccc1	none (no result: GSK3B inh)
O=C(N/N=C/c1cccc([N+](=O)[O-])c1)c1ccc(Br)cc1	none
CCOc1ccc2c(c1)c(C(C)=O)c(C)n2-c1ccccc1	SR-BI DiI inh 74
COc1ccc(Br)cc1/C=N/NC(=O)c1cc(OC)c(OC)c(OC)c1	SR-BI DiI inh 75
COC(=O)[C@]1(C)N[C@H](CN(C)C(=O)Nc2ccc(Cl)cc2)[C@@H]2C(=O)N(C)C(=O)[C@@H]21	none (no result: GSK3B inh)
CC(C)(C)[C@@H]1CCC(=O)N(CC[C@H](Sc2ccc(Br)cc2)c2ccccc2)CC1	SR-BI DiI inh 82 (no result: GSK3B inh)
CC(=O)N1CCc2c(sc(NC(=O)CN3C(=O)c4ccccc4C3=O)c2C(N)=O)C1	GSK3B inh -52
Cc1nn(-c2ccccc2)c(C)c1/C=N/NC(=O)c1cc(-c2ccc(Br)s2)[nH]n1	SR-BI DiI inh 71
CCCCOc1ccc(C(=O)Nc2cccc(-n3cnnn3)c2)cc1OC	SR-BI DiI inh 75
Cc1nnc(N2CCC(C(=O)NC3CCC(C)CC3)CC2)c2nn(-c3ccc(Cl)cc3)c(C)c12 (configuration not stated)	SR-BI DiI inh 88
COCCCn1c(SCCc2ccccc2)nc2cc(OC)c(OC)cc2c1=N	none
O=S(=O)(c1ccc(Cl)c(C(F)(F)F)c1)N1CCN(c2ccccn2)CC1	none
Cc1oc(-c2ccccc2)cc1C(=O)Nc1ccccc1	SR-BI DiI inh 90 (no result: SR-BI uptake up)
COc1ccc(N2CCN(C(=O)CCN3C(=S)NC(C)(C)CC3C)CC2)cc1 (configuration not stated)	none
COc1ccc(NC(=O)c2cc([N+](=O)[O-])ccc2N2CCCCC2)cc1	SR-BI DiI inh 90
O=c1[nH]cc(S(=O)(=O)N2CCCc3ccccc32)c(=O)[nH]1	none
CCOC(=O)c1c(C)[nH]c(C(=O)OCC(=O)N(CC(C)C)C2CCS(=O)(=O)C2)c1C (configuration not stated)	none (no result: GSK3B inh)
CN1CCN(c2ccc(Cl)cc2NC(=O)c2nn(-c3ccccc3)c(=O)c3ccccc23)CC1	none (no result: GSK3A inh)
O=C(Cn1nnc(-c2cccs2)n1)N1CCOCC1	SR-BI uptake up 68
N#C/C(=C/c1cccn1-c1cccc(C(=O)O)c1)c1ccc(F)cc1	none (no result: GSK3A inh)
N#Cc1ccc(Oc2ccc(-c3nc4ccccc4nc3-c3ccccc3)cc2)cc1C#N	none
NC(=O)c1nsc(C(=O)N(c2cccc(F)c2)C(C(=O)NCC2CCCO2)c2ccc3ncccc3c2)c1N (configuration not stated)	none (no result: SR-BI uptake up, SR-BI DiI inh)
Cc1cccc(/C=C/c2onc(C)c2S(=O)(=O)N2CCC(C(=O)NC(C)(C)C)CC2)c1	SR-BI DiI inh 77
COc1ccc(NC(=O)c2cc(-c3ccncc3)nc3ccc(Br)cc23)cc1OC	SR-BI DiI inh 83
CCOC(=O)COc1ccc2c(c1)c(C(C)=O)c(C)n2-c1ccccc1	none
COc1ccc(-c2nc3ccc(C(=O)NCC(OC)OC)cc3nc2-c2ccc(OC)c(OC)c2)cc1OC	SR-BI DiI inh 75
Cc1cc(N2CCN(C)CC2)nc2ccc(NC(=S)N3CCCCC3)cc12	none (no result: GSK3A inh)
COc1cc(/C=N/n2c(C)nc3ccccc3c2=O)ccc1O	SR-BI uptake up 507
CC(=O)NCCc1c[nH]c2ccc(OCC(O)CNC(C)(C)C)cc12 (configuration not stated)	none
O=C(CN1C(=O)NC2(CCCCCCC2)C1=O)NCc1ccc(Cl)cc1	none (no result: GSK3B inh)
CCCCC(=O)N1C/C=C\C(c2ccc(OC)cc2)N(Cc2ccc(F)cc2)C(=O)C1 (configuration not stated)	none
COc1ccc(/C=C2\SC(=S)N(CCCC(=O)NNC(=O)c3ccccc3O)C2=O)cc1	SR-BI DiI inh 110
C/C(=C\C(=O)c1ccc(Br)cc1)NNC(=O)c1ccc(O)cc1	none
COc1ccc(C(=O)c2cc([N+](=O)[O-])ccc2N2CCCC2)cc1	SR-BI DiI inh 70
Cc1nc2ccccc2c(=O)n1/N=C/c1ccc2ccccc2c1O	SR-BI DiI inh 90
COc1ccc(Br)cc1/C=N/NC(=O)c1ccc(OC)c(OC)c1	SR-BI DiI inh 92
CCOC(=O)/C(=C\C=C1/Sc2cc(OCC)c(OCC)cc2N1CC)C(C)=O	SR-BI DiI inh 78

Bioassay records as filed in PubChem.
